Square brackets hold non-standard residues; d marks the D form. pY = N[C@@H](Cc1ccc(OP(=O)(O)O)cc1)C(=O)O
What was measured:
R47E PTP1B = molecular target: T1, R47E PTP1B (Homo sapiens, UniProt P18031, R47E); assay: PTP assay, R47E PTP1B; format: biochemical; details: for Km / kcat / kcat/KM x 10^7: R47E PTP1B aa 1–321, pH 7.4; for WT/R47E: ratio of kcat/KM, WT over R47E PTP1B (fold decrease by the mutation)
T1 sequence (P18031 1-321 R47E): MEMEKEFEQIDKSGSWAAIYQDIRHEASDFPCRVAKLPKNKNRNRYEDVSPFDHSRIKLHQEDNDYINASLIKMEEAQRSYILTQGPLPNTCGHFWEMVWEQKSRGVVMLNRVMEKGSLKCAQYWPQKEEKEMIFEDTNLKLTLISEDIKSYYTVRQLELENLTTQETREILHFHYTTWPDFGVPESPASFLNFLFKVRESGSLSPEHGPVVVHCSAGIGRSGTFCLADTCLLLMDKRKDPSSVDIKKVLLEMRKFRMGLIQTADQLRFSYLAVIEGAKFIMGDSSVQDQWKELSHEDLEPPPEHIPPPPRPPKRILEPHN
Outline: (§1)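 E. coli-expressed catalytic domains were used: wild-type, R24M or R47E PTP1B (aa 1–321), and SHP-1 (aa 205–595). Reactions started with PTP (0.5–20000 nM final) and dephosphorylation was monitored continuously at 282 nm. kcat, KM and kcat/KM came from initial-rate fits (Michaelis–Menten, or V = kcat[E][S]/KM when KM >> [S]) or from fits of progress curves.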

PTP1B = molecular target: T2, PTP1B (Homo sapiens, UniProt P18031); assay: PTP assay, wild-type PTP1B; format: biochemical; details: for kcat/KM x 10^7: WT PTP1B aa 1–321, pH 7.4; for kcat/KM x10^6: WT catalytic domain aa 1–321, 100 mM HEPES pH 7.4, monitored at 282 nm
T2 sequence (P18031 1-321): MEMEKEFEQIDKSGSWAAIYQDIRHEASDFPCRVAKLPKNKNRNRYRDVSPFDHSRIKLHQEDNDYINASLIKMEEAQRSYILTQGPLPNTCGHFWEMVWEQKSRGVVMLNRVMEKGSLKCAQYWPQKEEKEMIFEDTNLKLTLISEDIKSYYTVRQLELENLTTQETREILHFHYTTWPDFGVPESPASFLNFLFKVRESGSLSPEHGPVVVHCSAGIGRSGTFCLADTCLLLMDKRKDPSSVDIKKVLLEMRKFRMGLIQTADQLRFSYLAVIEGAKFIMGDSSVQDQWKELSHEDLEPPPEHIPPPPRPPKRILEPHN
Outline: as §1

R24M PTP1B = molecular target: T3, R24M PTP1B (Homo sapiens, UniProt P18031, R24M); assay: PTP assay, R24M PTP1B; format: biochemical; details: for Km / kcat / kcat/KM x 10^7: R24M PTP1B aa 1–321, pH 7.4; for WT/R24M: ratio of kcat/KM, WT over R24M PTP1B (fold reduction by the mutation)
T3 sequence (P18031 1-321 R24M): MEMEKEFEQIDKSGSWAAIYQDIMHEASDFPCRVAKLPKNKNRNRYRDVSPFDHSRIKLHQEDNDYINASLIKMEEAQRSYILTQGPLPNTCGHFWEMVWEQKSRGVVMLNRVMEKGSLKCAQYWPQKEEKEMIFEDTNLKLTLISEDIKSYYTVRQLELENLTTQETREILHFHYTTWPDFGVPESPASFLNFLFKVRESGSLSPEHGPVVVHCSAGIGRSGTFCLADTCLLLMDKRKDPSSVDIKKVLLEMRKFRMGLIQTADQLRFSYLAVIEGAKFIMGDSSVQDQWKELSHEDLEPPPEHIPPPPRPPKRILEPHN
Outline: as §1

PTP-PEST = molecular target: T4, PTP-PEST (Homo sapiens, UniProt Q05209); assay: PTP assay with pY peptide substrates, PTP-PEST; format: biochemical; details: catalytic domain; pH 7.4
T4 sequence (Q05209 5-300): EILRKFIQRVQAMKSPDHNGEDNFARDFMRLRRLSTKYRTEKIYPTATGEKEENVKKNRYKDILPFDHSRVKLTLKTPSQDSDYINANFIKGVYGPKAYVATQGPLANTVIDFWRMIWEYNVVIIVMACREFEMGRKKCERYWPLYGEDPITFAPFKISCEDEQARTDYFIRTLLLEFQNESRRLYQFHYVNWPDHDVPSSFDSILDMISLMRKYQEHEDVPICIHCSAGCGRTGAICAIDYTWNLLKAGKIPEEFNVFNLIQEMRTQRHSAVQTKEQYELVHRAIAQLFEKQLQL

[1] = molecular target: T5, R24M PTP1B catalytic domain (amino acids 1-321) (human) (UniProt P18031)
T5 sequence: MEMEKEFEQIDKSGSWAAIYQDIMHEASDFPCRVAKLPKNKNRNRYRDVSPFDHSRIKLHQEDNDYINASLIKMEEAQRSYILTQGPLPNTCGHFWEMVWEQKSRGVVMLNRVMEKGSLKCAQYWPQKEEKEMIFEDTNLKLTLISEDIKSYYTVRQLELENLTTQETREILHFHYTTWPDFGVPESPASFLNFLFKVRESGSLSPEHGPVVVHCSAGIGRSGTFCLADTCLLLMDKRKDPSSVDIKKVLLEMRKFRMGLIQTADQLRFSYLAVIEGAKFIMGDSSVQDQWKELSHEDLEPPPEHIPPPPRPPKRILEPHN

[2] = molecular target: T6, wild-type PTP1B catalytic domain (amino acids 1-321) (human) (UniProt P18031)
T6 sequence: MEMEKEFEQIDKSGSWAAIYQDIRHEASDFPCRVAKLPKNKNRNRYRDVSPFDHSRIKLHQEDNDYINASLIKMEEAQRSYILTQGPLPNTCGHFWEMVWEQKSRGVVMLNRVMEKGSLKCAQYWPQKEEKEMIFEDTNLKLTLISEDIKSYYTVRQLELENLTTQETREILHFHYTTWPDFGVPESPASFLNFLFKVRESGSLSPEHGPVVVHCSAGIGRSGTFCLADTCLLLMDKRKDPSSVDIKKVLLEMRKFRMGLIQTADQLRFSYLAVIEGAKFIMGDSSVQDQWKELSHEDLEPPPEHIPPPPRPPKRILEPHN

[3] = molecular target: T7, R47E PTP1B catalytic domain (amino acids 1-321) (human) (UniProt P18031)
T7 sequence: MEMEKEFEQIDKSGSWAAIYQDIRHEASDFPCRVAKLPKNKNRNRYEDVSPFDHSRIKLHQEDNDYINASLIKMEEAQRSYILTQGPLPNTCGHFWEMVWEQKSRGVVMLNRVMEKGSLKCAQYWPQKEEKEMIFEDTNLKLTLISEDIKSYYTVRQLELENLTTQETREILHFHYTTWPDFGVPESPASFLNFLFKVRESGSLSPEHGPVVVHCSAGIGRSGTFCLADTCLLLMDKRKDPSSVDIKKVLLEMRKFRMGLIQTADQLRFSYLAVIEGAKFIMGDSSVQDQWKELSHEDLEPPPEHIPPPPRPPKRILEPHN

Ac-AWGPLpYDEVQM-NH2
Km (R47E PTP1B): 5.6 ± 0.4 µM
kcat (R47E PTP1B): 34 ± 2 s⁻¹
kcat/KM x 10^7 (R47E PTP1B): 0.61 x 10^7 M^−1 s^−1
WT/R47E (R47E PTP1B): 2.8
kcat/KM x 10^7 (PTP1B): 1.7 x 10^7 M^−1 s^−1
Km (R24M PTP1B): 5 ± 0.5 µM
kcat (R24M PTP1B): 36 ± 1 s⁻¹
kcat/KM x 10^7 (R24M PTP1B): 0.72 x 10^7 M^−1 s^−1
WT/R24M (R24M PTP1B): 2.3

AApYADDAA
Km (R47E PTP1B): 12 ± 1 µM
kcat (R47E PTP1B): 34 ± 1 s⁻¹
kcat/KM x 10^7 (R47E PTP1B): 0.29 x 10^7 M^−1 s^−1
WT/R47E (R47E PTP1B): 4.8
kcat/KM x 10^7 (PTP1B): 1.4 x 10^7 M^−1 s^−1
Km (R24M PTP1B): 6.4 ± 0.2 µM
kcat (R24M PTP1B): 38 ± 1 s⁻¹
kcat/KM x 10^7 (R24M PTP1B): 0.59 x 10^7 M^−1 s^−1
WT/R24M (R24M PTP1B): 2.4

AApYAADDA
Km (R47E PTP1B): 11 ± 2 µM
kcat (R47E PTP1B): 36 ± 2 s⁻¹
kcat/KM x 10^7 (R47E PTP1B): 0.32 x 10^7 M^−1 s^−1
WT/R47E (R47E PTP1B): 3.4
kcat/KM x 10^7 (PTP1B): 1.1 x 10^7 M^−1 s^−1
Km (R24M PTP1B): 6.9 ± 0.1 µM
kcat (R24M PTP1B): 38 ± 1 s⁻¹
kcat/KM x 10^7 (R24M PTP1B): 0.55 x 10^7 M^−1 s^−1
WT/R24M (R24M PTP1B): 2.0

AApYAAADD
Km (R47E PTP1B): 10 ± 1 µM
kcat (R47E PTP1B): 35 ± 1 s⁻¹
kcat/KM x 10^7 (R47E PTP1B): 0.35 x 10^7 M^−1 s^−1
WT/R47E (R47E PTP1B): 2.8
kcat/KM x 10^7 (PTP1B): 0.97 x 10^7 M^−1 s^−1
Km (R24M PTP1B): 8.7 ± 0.4 µM
kcat (R24M PTP1B): 37 ± 1 s⁻¹
kcat/KM x 10^7 (R24M PTP1B): 0.43 x 10^7 M^−1 s^−1
WT/R24M (R24M PTP1B): 2.3

Ac-AApYDLDEY-NH2
kcat/KM (PTP-PEST): 1.3e+08 M⁻¹ s⁻¹
kcat/KM x10^6 (PTP1B): 18 x10^6 M^−1 s^−1

EEDNAWpYAA
Km (R47E PTP1B): 9.5 ± 0.4 µM
kcat (R47E PTP1B): 32 ± 1 s⁻¹
kcat/KM x 10^7 (R47E PTP1B): 0.33 x 10^7 M^−1 s^−1
WT/R47E (R47E PTP1B): 6.4
kcat/KM x 10^7 (PTP1B): 2.1 x 10^7 M^−1 s^−1
kcat/KM x10^6 (PTP1B): 21 x10^6 M^−1 s^−1
Km (R24M PTP1B): 1.9 ± 0.1 µM
kcat (R24M PTP1B): 35 ± 1 s⁻¹
kcat/KM x 10^7 (R24M PTP1B): 1.8 x 10^7 M^−1 s^−1
WT/R24M (R24M PTP1B): 1.2

AApYWAYDD
kcat/KM x10^6 (PTP1B): 15 x10^6 M^−1 s^−1

B1: Ac-AApYIRKRA-NH2 (peptide)
peptide: Ac-AA[pY]IRKRA-NH2
SMILES: CC[C@H](C)[C@H](NC(=O)[C@H](Cc1ccc(OP(=O)(O)O)cc1)NC(=O)[C@H](C)NC(=O)[C@H](C)NC(C)=O)C(=O)N[C@@H](CCCNC(=N)N)C(=O)N[C@@H](CCCCN)C(=O)N[C@@H](CCCNC(=N)N)C(=O)N[C@@H](C)C(N)=O
KM, steady-state dephosphorylation of the pY peptide [1]: 52 µM
KM, steady-state dephosphorylation of the pY peptide [2]: 89 µM

B2: Ac-ARKRIpYAA-NH2 (peptide)
peptide: Ac-ARKRI[pY]AA-NH2
SMILES: CC[C@H](C)[C@H](NC(=O)[C@H](CCCNC(=N)N)NC(=O)[C@H](CCCCN)NC(=O)[C@H](CCCNC(=N)N)NC(=O)[C@H](C)NC(C)=O)C(=O)N[C@@H](Cc1ccc(OP(=O)(O)O)cc1)C(=O)N[C@@H](C)C(=O)N[C@@H](C)C(N)=O
KM, steady-state dephosphorylation of the pY peptide [2]: 166 µM
KM, steady-state dephosphorylation of the pY peptide [3]: 31 µM

B3: Ac-AApYDDAAA-NH2 (peptide)
peptide: Ac-AA[pY]DDAAA-NH2
SMILES: CC(=O)N[C@@H](C)C(=O)N[C@@H](C)C(=O)N[C@@H](Cc1ccc(OP(=O)(O)O)cc1)C(=O)N[C@@H](CC(=O)O)C(=O)N[C@@H](CC(=O)O)C(=O)N[C@@H](C)C(=O)N[C@@H](C)C(=O)N[C@@H](C)C(N)=O
KM, steady-state dephosphorylation of the pY peptide [2]: 6.5 µM
KM, steady-state dephosphorylation of the pY peptide [3]: 34 µM

Reference: publication PMC3954597 (Biochemistry, 2014)
